Compounds with a hit are over-represented: about 2.3% of the library has one in this group of screens.
TRPC6 inhibitor: mouse TRPC6 channel inhibitors, primary screen, cell-based, HEK293, membrane potential dye; Short transient receptor potential channel 6 (Mus musculus), Q61143; ACh-evoked depolarization; stronger effect = lower value; B-score at 10 µM; 310,000 tested, 1.1% active; AID 2553, 2010;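 active means B-score under library mean minus 3 SD, initial fluorescence not abnormally high, positive integrated signal ratio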;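 further: B-score derived from integrated fluorescence ratio over the kinetic read; more negative B-score means stronger inhibition of depolarization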
Target sequence (Q61143 whole entry, looked up): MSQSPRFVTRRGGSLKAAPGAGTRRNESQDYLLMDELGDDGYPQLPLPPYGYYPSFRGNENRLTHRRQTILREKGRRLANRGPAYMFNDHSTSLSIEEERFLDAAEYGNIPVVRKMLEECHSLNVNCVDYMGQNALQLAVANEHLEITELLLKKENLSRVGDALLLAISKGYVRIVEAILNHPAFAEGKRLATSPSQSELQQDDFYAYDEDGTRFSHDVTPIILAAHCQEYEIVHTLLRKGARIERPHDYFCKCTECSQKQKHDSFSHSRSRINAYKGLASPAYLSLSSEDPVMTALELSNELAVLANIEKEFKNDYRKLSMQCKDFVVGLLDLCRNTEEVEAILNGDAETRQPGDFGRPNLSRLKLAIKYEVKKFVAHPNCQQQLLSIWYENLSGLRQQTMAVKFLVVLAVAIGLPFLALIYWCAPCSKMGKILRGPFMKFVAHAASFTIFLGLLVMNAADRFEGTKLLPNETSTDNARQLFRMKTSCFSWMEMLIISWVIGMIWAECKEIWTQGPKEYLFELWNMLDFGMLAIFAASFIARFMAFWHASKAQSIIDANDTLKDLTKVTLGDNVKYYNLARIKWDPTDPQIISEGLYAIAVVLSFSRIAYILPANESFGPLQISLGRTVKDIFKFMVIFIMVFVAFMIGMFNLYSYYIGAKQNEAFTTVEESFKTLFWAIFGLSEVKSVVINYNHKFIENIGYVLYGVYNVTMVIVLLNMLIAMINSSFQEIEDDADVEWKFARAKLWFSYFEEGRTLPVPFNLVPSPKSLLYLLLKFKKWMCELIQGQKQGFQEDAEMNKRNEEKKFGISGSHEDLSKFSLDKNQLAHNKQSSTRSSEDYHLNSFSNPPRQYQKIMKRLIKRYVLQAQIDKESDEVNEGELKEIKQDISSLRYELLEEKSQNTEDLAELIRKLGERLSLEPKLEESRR
TRPC4 block: inhibitors of mouse TRPC4 channel, primary screen, Fluo4 calcium, HEK293 TRPC4beta/mu-opioid cells; 300,000 tested, 0.39% active; DAMGO-evoked Fluo4 calcium flux; stronger effect = lower value; B-score at 10 µM; AID 2247, 2010;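 active means B-score over 3 SD under the library average, no early fluorescence shift, positive overall ratio signal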
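Assay system: HEK293 cells with stable TRPC4beta plus mu-opioid receptor expression. Dosing: single dose. Measured by: Fluo4 Ca2+ flux fluorescence. Also added: DAMGO in two steps, submaximal then maximal. Read-out: B score from integrated Fluo4 fluorescence ratio.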
TRPC6 activator: mouse TRPC6 channel activators, primary screen, cell-based, HEK293, membrane potential dye. HEK293-TRPC6 membrane potential dye fluorescence; stronger effect = higher value. B-score at 10 µM. 310,000 tested, 0.13% active. AID 2550, 2010;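 active means B-score of the integrated fluorescence ratio above library mean plus 3 SD, and starting fluorescence ratio within library mean plus 5 SD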;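 further: higher score means more depolarization so channel activation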
TRPC4 PAM: positive allosteric modulators of TRPC4, primary screen, cell-based, mouse TRPC4beta, HEK293 mu-opioid, Fluo-4 calcium; B-score at 10 µM; Short transient receptor potential channel 4 (Mus musculus), Q9QUQ5; AID 2227, 2009; 310,000 tested, 0.42% active; DAMGO EC20, Fluo-4 Ca2+ flux; stronger effect = higher value;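 active means B-score of calcium response area above 5 SD of library B-scores, with initial fluorescence ratio within 5 SD of library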;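 further: B-score of integrated fluorescence ratio over time as area under calcium response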
TRPC4 act: activators of mouse TRPC4 channel, primary screen, Fluo4 calcium, HEK293 TRPC4beta/mu-opioid cells. Short transient receptor potential channel 4 (Mus musculus), Q9QUQ5. Fluo4 calcium fluorescence; stronger effect = higher value. B-score at 10 µM. 310,000 tested, 0.49% active;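 active means B-score above 5 SD of library B-scores, and initial fluorescence ratio not above library mean plus 5 SD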;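 further: positive B-score marks a calcium rise read as TRPC4 activation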
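Assay system: HEK293 stable line with TRPC4beta plus mu-opioid receptor; schedule: 45 min room-temperature Fluo4 loading, 110 s read; technique: kinetic Fluo4 calcium fluorescence; evaluation: integrated baseline-normalised fluorescence ratio, converted to per-well B score; controls: buffer (low) and maximal DAMGO (high)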
* hit, by the source's call; i = inactive; . = not tested or not shown.

SMILES	TRPC6 inhibitor	TRPC4 block	TRPC6 activator	TRPC4 PAM	TRPC4 act
CN(C1=C(N2CCCCC2)C(=O)c2ccccc2C1=O)c1ccccc1	-7.2*	i	i	i	i
CC(=O)Nc1ccc(S(=O)(=O)Nc2nc3ccccc3nc2N2CCc3ccccc3C2)cc1	i	i	i	i	i
c1ccc(C[C@H]2CNCCN2CC2CCCCC2)cc1	i	i	i	i	i
Cc1cc(OCC(=O)N2CCCC2)cc(C)c1Cl	i	i	i	i	84*
CCOC(=O)c1cnc2ccc(C(=O)OC)cc2c1Nc1ccc2c(c1)OCCO2	i	i	i	i	i
Cc1sc2nc(SCC(=O)N(C)c3ccccc3)n(C)c(=O)c2c1C	i	i	i	i	i
O=C(O)c1cccc(S(=O)(=O)N2CCN(C(c3ccccc3)c3ccccc3)CC2)c1	i	-9*	i	i	i
CCN(CC(=O)Nc1ccc(NC(C)=O)cc1)C(=O)c1ccccc1SCc1c(C)noc1C	i	i	i	i	i
O=S(=O)([N-]c1nc2ccccc2nc1-n1cc[n+](Cc2ccccc2)c1)c1ccc(Cl)cc1	i	i	i	i	i
O=S(=O)(c1ccc(-n2cnnn2)cc1)N1CCC(N2CCCCC2)CC1	i	i	i	12*	i
O=C(CCl)NC(=O)NC12CC3CC(CC(C3)C1)C2	i	-6*	i	i	i
CCOc1cc(/C=C2\C(=O)ON=C2c2ccccc2)cc(Br)c1O	i	i	17*	i	i
COC(=O)C1=C(COc2ccccc2)NC(=O)NC1c1ccc(Cl)cc1 (stereo not given)	i	i	i	11*	i
CCN(CC)CCn1c(NC(=O)c2ccc(Cl)cc2)nc2ccccc21	i	i	i	i	i
COc1ccc(C(=O)/C=C/Nc2ccc(S(=O)(=O)Nc3cc(OC)nc(OC)n3)cc2)c(OC)c1	i	i	i	i	i
CN(C)C(CNC(=O)c1ccc(C2SCCS2)cc1)c1ccccc1 (stereo not given)	i	-5*	i	i	i
O=C(O)C1C2C=CC(C2)C1C(=O)N1CCN(C/C=C/c2ccccc2)CC1 (stereo not given)	i	i	i	i	84*
Cc1ccc(Cn2c(=N)c(C(=O)NC3CCCCC3)cc3c(=O)n4ccccc4nc32)cc1	i	i	i	20*	i
CCN1CCN(c2ccc(S(=O)(=O)N3CCCCC3)cc2NC(=O)c2cccc(C)c2[N+](=O)[O-])CC1	i	i	i	i	132*
CCOCCSC1=C(C#N)C(c2cccs2)C(C(C)=O)=C(C)N1 (stereo not given)	i	-6*	i	i	i
CC(=O)Nc1cccc(C(=O)OC(C(=O)c2ccc(C)cc2)c2ccccc2)c1 (stereo not given)	i	i	i	17*	i
Cc1cccc(C(C)C)c1NC(=O)C(C)OC(=O)Cc1n[nH]c(=O)c2ccccc12 (stereo not given)	i	i	i	i	i
CCCCN(C)CCCNC(=O)CN1N=C(c2ccc(Cl)cc2)CCC1=O	i	i	i	12*	102*
CCN(CC)CCn1c(NC(=O)c2ccc(C)cc2)nc2ccccc21	i	i	i	i	i
Cc1ccc(N2CCN(C(=O)c3ccccc3F)CC2)c(C)c1	i	-7*	i	i	i
SMILES	TRPC6 inhibitor	TRPC4 block	TRPC6 activator	TRPC4 PAM	TRPC4 act
C=Cn1cc[n+](CC(=O)C(C)(C)C)c1	i	i	i	i	i
O=C1S/C(=C\c2ccc(O)c([N+](=O)[O-])c2)C(=O)N1c1ccccc1Cl	i	-10*	i	i	i
Cc1ccc(Sc2c([N+](=O)[O-])ncn2C)cc1	i	i	i	i	i
O=C(NC1CC1)C1CCN(C2CCN(C(=O)CSc3ccccc3)CC2)CC1	i	i	i	i	i
NC(=O)c1sc(=S)n2c1[nH]c(=O)c1sccc12	i	i	i	10*	i
CN1C(=O)/C(=C/c2ccc(-c3ccccc3[N+](=O)[O-])o2)SC1=Nc1ccc(Cl)c(C(=O)O)c1	i	i	i	i	i
COc1ccc(C2(C)NC(=O)N(CC(=O)Nc3cccnc3Cl)C2=O)cc1 (stereo not given)	i	i	i	i	i
CCOP(=O)(c1ccccc1)c1nc(-c2ccccc2C)oc1N1CCCCC1 (stereo not given)	i	i	i	11*	i
OCC1(CCc2ccccc2)CCN(Cc2cccn2-c2cccnc2)CC1	i	i	i	i	57*
NC(=O)c1nsc(C(=O)N(Cc2ccc(F)cc2)C(C(=O)NCC2CCCO2)c2ccc(F)cc2)c1N (stereo not given)	i	-7*	i	i	i
CCCn1c(NC(=O)c2ccccc2)nc2ccccc21	i	i	i	i	i
CCOC(=O)C1CCN(C(c2cc3c(C)ccc(C)c3[nH]c2=O)c2nnnn2C2CCCCC2)CC1 (stereo not given)	i	i	i	i	i
CN1CCN(C(=O)CCN2C(=O)c3ccccc3C2=O)CC1	i	i	i	i	i
COC(=O)c1cccc(Nc2c3c(nc4ccccc24)CCC3)c1	i	-7*	i	i	i
CCOC(=O)c1c(C)n(-c2ccc(F)cc2)c2ccc(O)cc12	i	i	i	i	i
COCCCNC(=S)Nc1ccc2nc(N3CCOCC3)cc(C)c2c1	i	i	i	i	i
O=C(NC1CCOCC1)C1CCC(=O)N(Cc2cccc(C(F)(F)F)c2)C1 (stereo not given)	i	i	i	i	i
Oc1ccccc1/C=N/NC(=S)NC1CC2CC1C1C=CCC21 (stereo not given)	i	-8*	i	i	i
N=C1SCC(=O)N1c1ccc(Cl)cc1	i	i	i	i	i
CC1=Nc2ccccc2/C1=C/c1nc(-c2ccc(C)s2)oc1O	i	i	i	i	i
C=CCOc1ccc(CN(C)Cc2nc3cc(C(F)(F)F)ccc3c(=O)[nH]2)cc1	i	i	i	15*	i
CCOC(=O)C1CCCN(C(=O)Cn2nc(C)n3c(cc4c(OC)cccc43)c2=O)C1 (stereo not given)	i	i	i	i	i
c1ccc2c3c([nH]c2c1)C1(CCCCC1)NCC3	i	i	i	i	i

Screening results as filed in PubChem.
